A short description of assay [1]: Binding affinity to penicillopepsin.
Assay [2] addresses T1, NAD kinase (Mycobacterium tuberculosis, UniProt P9WHV7).
T1 sequence (P9WHV7 whole entry): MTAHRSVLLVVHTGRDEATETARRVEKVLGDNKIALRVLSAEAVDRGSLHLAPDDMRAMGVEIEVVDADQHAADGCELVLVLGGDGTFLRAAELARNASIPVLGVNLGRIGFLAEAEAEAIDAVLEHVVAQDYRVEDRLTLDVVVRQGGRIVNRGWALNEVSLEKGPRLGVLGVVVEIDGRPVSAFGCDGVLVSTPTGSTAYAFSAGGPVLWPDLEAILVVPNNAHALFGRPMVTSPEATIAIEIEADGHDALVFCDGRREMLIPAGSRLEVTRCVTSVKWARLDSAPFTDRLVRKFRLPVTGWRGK
As to the kind of experiment: Inhibition of Mycobacterium tuberculosis NAD kinase by modified HPLC based assay. In a few lines: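 Purified-to-homogeneity M. tuberculosis NAD kinase incubated at 37 °C in 50 mM Tris/HCl pH 8.0, 20 mM MgCl₂ with ATP and NAD substrates, without or with varying inhibitor concentrations. Reaction stopped with HClO₄, neutralized with K₂CO₃, nucleotides resolved by reversed-phase C18 HPLC with potassium phosphate pH 6.0/methanol gradient.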

The target in assay [3] is T2, NAD kinase (Homo sapiens, UniProt O95544).
T2 sequence (O95544 whole entry): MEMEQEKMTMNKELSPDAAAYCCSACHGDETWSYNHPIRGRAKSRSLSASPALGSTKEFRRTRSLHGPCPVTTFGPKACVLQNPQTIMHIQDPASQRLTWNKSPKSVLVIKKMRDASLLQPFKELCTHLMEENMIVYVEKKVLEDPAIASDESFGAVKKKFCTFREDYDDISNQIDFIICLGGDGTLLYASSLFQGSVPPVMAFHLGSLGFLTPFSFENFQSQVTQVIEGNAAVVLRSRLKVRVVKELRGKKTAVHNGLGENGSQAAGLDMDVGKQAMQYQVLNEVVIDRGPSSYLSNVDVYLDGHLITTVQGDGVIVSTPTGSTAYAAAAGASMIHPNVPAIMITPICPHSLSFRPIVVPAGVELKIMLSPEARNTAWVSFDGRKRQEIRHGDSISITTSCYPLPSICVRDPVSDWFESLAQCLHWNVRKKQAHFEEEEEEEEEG
Nature of the assay: Inhibition of human NAD kinase by modified HPLC based assay.

Assay [4] addresses Inosine-5'-monophosphate dehydrogenase 1 (Homo sapiens) (UniProt P20839). As to the kind of experiment: Inhibition of human IMPDH1 at 100 uM.
For assay [5], the target named is Inosine-5'-monophosphate dehydrogenase 2 (Homo sapiens) (UniProt P12268). Nature of the assay: Inhibition of human IMPDH2 at 100 uM.
Sequence of Inosine-5'-monophosphate dehydrogenase 2 (Homo sapiens) (P12268 2-514 limits assumed): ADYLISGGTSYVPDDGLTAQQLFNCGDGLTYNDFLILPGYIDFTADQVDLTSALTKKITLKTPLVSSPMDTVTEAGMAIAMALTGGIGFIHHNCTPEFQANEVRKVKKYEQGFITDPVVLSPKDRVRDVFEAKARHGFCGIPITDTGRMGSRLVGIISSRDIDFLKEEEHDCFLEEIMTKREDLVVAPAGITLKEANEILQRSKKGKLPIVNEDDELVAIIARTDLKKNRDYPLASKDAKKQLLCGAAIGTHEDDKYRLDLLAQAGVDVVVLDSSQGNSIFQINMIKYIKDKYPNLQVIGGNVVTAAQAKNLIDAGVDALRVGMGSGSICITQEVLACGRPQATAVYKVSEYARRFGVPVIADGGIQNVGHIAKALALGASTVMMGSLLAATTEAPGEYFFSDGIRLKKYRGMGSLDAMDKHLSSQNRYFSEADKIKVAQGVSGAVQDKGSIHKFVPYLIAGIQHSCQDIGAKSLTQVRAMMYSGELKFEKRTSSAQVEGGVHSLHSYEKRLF
Assay [6] addresses L-lactate dehydrogenase (Homo sapiens) (UniProt V9HWB9). As to the kind of experiment: Inhibition of human LDH at 100 uM.
A short description of assay [7]: (§1) Inhibition of human IMPDH.
Assay [8] can be described thus: Inhibition of horse liver alcohol dehydrogenase. The arrangement: species or system Equus caballus.
The species entered for the next assay is Homo sapiens. Described as §1.
The target of assay [9] is L-lactate dehydrogenase (Homo sapiens) (UniProt V9HWB9). As to the kind of experiment: Inhibition of human LDH.
Assay [10] is described as follows: Inhibition of Listeria monocytogenes NADK1.

Results on 15 compounds are retold here after ChEMBL document CHEMBL1152430, “Selective inhibition of nicotinamide adenine dinucleotide kinases by dinucleoside disulfide mimics of nicotinamide adenine dinucleotide analogues” (Bioorg Med Chem, 2009).

Calls of active or inactive are those of the source. The rule behind the calls is not given here.

Sequence of Inosine-5'-monophosphate dehydrogenase 1 (Homo sapiens) (P20839 2-514 limits assumed): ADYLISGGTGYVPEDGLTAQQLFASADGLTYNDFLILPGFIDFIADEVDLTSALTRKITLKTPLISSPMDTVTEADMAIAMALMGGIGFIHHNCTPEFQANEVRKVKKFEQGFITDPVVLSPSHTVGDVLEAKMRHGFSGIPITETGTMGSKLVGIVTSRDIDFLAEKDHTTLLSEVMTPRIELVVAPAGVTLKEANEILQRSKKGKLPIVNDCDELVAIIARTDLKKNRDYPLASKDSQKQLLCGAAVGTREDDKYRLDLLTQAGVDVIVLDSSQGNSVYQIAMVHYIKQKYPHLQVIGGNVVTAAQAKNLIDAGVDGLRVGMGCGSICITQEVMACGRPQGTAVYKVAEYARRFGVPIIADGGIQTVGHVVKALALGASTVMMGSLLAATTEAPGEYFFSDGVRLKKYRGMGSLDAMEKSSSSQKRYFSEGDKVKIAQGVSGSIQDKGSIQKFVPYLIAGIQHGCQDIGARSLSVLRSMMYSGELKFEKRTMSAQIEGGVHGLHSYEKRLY

For `COC(=O)[C@@H]1Cc2cccc(c2)CNC(=O)C[C@H](NC(=O)[C@@H](NC(=O)CC(C)C)C(C)C)C(=O)N[C@@H](CC(C)C)P(=O)(O)O1`, in assay [1], the Ki amounted to 0.0001 µM.
In the case of `NC(=O)c1cccc([C@@H]2O[C@H](COP(=O)(O)OP(=O)(O)OC[C@H]3O[C@@H](n4cnc5c(N)ncnc54)[C@H](O)[C@@H]3O)[C@@H](O)[C@H]2O)c1` [BENZAMIDEADENINEDINUCLEOSIDE], the IC50 on NAD kinase [2] (read-out: IC50) came out at 200 µM.
Regarding `C[C@@]1(O)[C@H](O)[C@@H](CSSC[C@H]2O[C@@H](n3cnc4c(N)ncnc43)[C@](C)(O)[C@@H]2O)O[C@H]1n1cnc2c(N)ncnc21`, the IC50 on NAD kinase [2] (read-out: IC50) worked out at 500 µM; on NAD kinase [3] (read-out: IC50), 280 µM. Besides, the inhibition entry in assay [4], in assay [5] and in assay [6] was “inactive” throughout.
As for `C[C@@]1(O)[C@@H](CSSC[C@H]2O[C@@H](n3cnc4c(N)ncnc43)[C@H](O)[C@]2(C)O)O[C@@H](n2cnc3c(N)ncnc32)[C@@H]1O`, the IC50 entry against NAD kinase [2] and against NAD kinase [3] was “Not Active” each time. In addition, the inhibition entry in assay [4], in assay [5] and in [6] was “inactive” each time.
In assay [7], `CCc1nc(N)c2ncn([C@@H]3O[C@H](COP(=O)(O)OP(=O)(O)OC[C@H]4O[C@@H](c5nc(C(N)=O)cs5)[C@H](O)[C@@H]4O)[C@@H](O)[C@H]3O)c2n1` displayed a Ki of 0.001 µM.
In the case of `NC(=O)c1csc([C@@H]2O[C@H](COP(=O)(O)OP(=O)(O)OC[C@H]3O[C@@H](n4cnc5c(N)ncnc54)[C@H](O)[C@@H]3O)[C@@H](O)[C@H]2O)n1` [TIAZOFURIN ADENINE DINUCLEOTIDE], the Ki in assay [8] is 0.001 µM; in assay [7], 0.1 µM.
In assay [1], `COC(=O)[C@H](Cc1ccccc1)OP(=O)(O)[C@H](CC(C)C)NC(=O)[C@H](CC(N)=O)NC(=O)[C@@H](NC(=O)CC(C)C)C(C)C` displayed a Ki of 0.042 µM.
Compound `C#Cc1nc(N)c2ncn([C@@H]3O[C@H](COP(=O)(O)OP(=O)(O)OC[C@H]4O[C@@H](c5nc(C(N)=O)cs5)[C@H](O)[C@@H]4O)[C@@H](O)[C@H]3O)c2n1` yielded a Ki in assay [7] of 0.01 µM. This counts as double-digit nanomolar.
`Nc1ncnc2c1nc(-c1ccccc1)n2[C@@H]1O[C@H](CSSC[C@H]2O[C@@H](n3c(-c4ccccc4)nc4c(N)ncnc43)[C@H](O)[C@@H]2O)[C@@H](O)[C@H]1O`: the IC50 entry at NAD kinase [2] is “Not Active”; on NAD kinase [3] (read-out: IC50) it was 45 µM. The inhibition result in assay [4], in assay [5] and in assay [6] was “inactive” each time.
On to `NC(=O)c1csc([C@@H]2O[C@H](CSSC[C@H]3O[C@@H](c4nc(C(N)=O)cs4)[C@H](O)[C@@H]3O)[C@@H](O)[C@H]2O)n1`, for which the IC50 entry against NAD kinase [2] and against NAD kinase [3] was “Not Active” throughout. The inhibition entry (in the assay listed under Homo sapiens; in [9]; in assay [4]; in assay [5]; in assay [6]) was “inactive” in each case.
In the case of `Nc1ncnc2c1nc(Br)n2[C@@H]1O[C@H](CSSC[C@H]2O[C@@H](n3c(Br)nc4c(N)ncnc43)[C@H](O)[C@@H]2O)[C@@H](O)[C@H]1O`, the 50% inhibitory concentration (IC50) was 19 µM on NAD kinase [2] (read-out: IC50) and 6 µM on NAD kinase [3] (read-out: IC50). Besides, the inhibition entry in assay [4], in assay [5] and in assay [6] was “inactive” throughout.
In the case of `NC(=O)c1csc([C@@H]2O[C@H](CSSC[C@H]3O[C@@H](n4cnc5c(N)ncnc54)[C@H](O)[C@@H]3O)[C@@H](O)[C@H]2O)n1`, the IC50 came to 80 µM at NAD kinase [2] (read-out: IC50) and 110 µM at NAD kinase [3] (read-out: IC50). Also, the inhibition result (in the assay listed under Homo sapiens; in assay [9]; in assay [4]; in assay [5]; in assay [6]) was “inactive” each time.
Consider `Nc1ncnc2c1ncn2[C@@H]1O[C@H](CSSC[C@H]2O[C@@H](n3c(Br)nc4c(N)ncnc43)[C@H](O)[C@@H]2O)[C@@H](O)[C@H]1O`, for which the IC50 came to 14 µM on NAD kinase [2] (read-out: IC50) and 6 µM on NAD kinase [3] (read-out: IC50). In addition, the inhibition entry in assay [4], in assay [5] and in [6] was “inactive” in each case.
For `NC(=O)c1csc([C@@H]2O[C@H](COP(=O)(O)OP(=O)(O)OC[C@H]3O[C@@H](n4cnc5c(N)nc(I)nc54)[C@H](O)[C@@H]3O)[C@@H](O)[C@H]2O)n1`, affinity in [7] was put at a Ki of 0.02 µM.
As to `Nc1ncnc2c1ncn2[C@@H]1O[C@H](CSSC[C@H]2O[C@@H](n3cnc4c(N)ncnc43)[C@H](O)[C@@H]2O)[C@@H](O)[C@H]1O`, the inhibition constant (Ki) in assay [10] is 20 µM. The IC50 at NAD kinase [2] (read-out: IC50) came out at 45 µM; at NAD kinase [3] (read-out: IC50) it was 87 µM. In addition, the inhibition entry (in the assay filed under Homo sapiens; in [9]; in assay [4]; in assay [5]; in assay [6]) was “inactive” each time.

By Ki is commonly meant a measure of affinity in units of concentration, obtained from inhibition or displacement. A lower Ki goes with a stronger hold on the target. In general, IC50 refers to the concentration at which inhibition is half-maximal.
